Measured values published in PMC5438482 (Journal of Alzheimer's Disease, 2017).

Experiments:
[1] = comparison CNS drug; no reference given; cited from earlier work
MC65 cells [2] = test: Cellular ROS assay with CM-H2DCFDA in MC65 cells; format: cell-based; conditions: CM-H2DCFDA fluorescence, TC- condition, n = 7-8
How it was run: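 MC65 cells kept in 1 μg/mL tetracycline were washed extensively and plated at 2.5×10^4 cells/well in serum-free, phenol-red-free Opti-MEM without tetracycline. For ROS, cells were PBS-washed, loaded with CM-H2DCFDA and incubated 40 min. Random fluorescence photomicrographs were taken per condition, and intensity was quantified by image analysis, blinded to investigator.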

MC65 cells [3] = conditions: cited from earlier work

| Compound | Log Doct [1] | ROS production of MC65 cells (MC65 cells [2]) | MC65 cell death (MC65 cells [3]) |
| --- | --- | --- | --- |
| CN(C)CCC(c1ccc(Cl)cc1)c1ccccn1 (stereo not drawn) [chlorpheniramine] | 1.25 | – | – |
| Cc1c(C)c2c(c(C)c1O)CC[C@@](C)(CCC[C@H](C)CCC[C@H](C)CCCC(C)C)O2 [α-tocopherol] | – | reduced | blocked |
